ChEMBL document CHEMBL5113551, “Fragment-Based Dynamic Combinatorial Chemistry for Identification of Selective α-Glucosidase Inhibitors” (ACS Med Chem Lett, 2022)

What was measured:
[1] = Inhibition of alpha glucosidase (unknown origin); parameters: species or system Homo sapiens
Alpha amylase = target: T1, Alpha amylase (Homo sapiens, UniProt P0DUB6); test: Inhibition of alpha-amylase (unknown origin)
T1 sequence (P0DUB6 whole entry): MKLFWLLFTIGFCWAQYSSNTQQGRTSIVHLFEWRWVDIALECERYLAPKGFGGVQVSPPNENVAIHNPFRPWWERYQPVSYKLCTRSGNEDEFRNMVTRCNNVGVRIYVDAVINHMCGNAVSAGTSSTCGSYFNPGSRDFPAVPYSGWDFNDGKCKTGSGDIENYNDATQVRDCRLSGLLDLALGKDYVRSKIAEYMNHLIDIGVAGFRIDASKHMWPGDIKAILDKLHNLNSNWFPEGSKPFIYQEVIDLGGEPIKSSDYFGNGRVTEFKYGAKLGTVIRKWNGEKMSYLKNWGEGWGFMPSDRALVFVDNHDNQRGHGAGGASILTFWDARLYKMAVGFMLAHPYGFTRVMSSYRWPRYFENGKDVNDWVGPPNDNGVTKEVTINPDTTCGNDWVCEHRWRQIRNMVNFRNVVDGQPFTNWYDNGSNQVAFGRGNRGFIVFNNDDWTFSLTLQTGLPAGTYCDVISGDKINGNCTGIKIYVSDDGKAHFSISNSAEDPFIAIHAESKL

[2] = Cytotoxicity against human HepG2 cells assessed as reduction in cell viability incubated for 24 hrs by CCK8 assay; format: toxicity, cell-based
[3] = Competitive inhibition of alpha glucosidase (unknown origin) using pNPG as substrate by Dixon plot analysis; parameters: species or system Homo sapiens
Outline: (§1)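 Inhibition kinetics used a slightly modified, previously described method. Reciprocal velocity was plotted against inhibitor concentration at several fixed substrate concentrations (Dixon plot). The competitive constant (Ki) and noncompetitive constant (αKi) were read from this plot.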

Homo sapiens [4] = organism: Homo sapiens; test: Non-competitive inhibition of alpha glucosidase (unknown origin) using pNPG as substrate by Dixon plot analysis; outline: as §1
Homo sapiens [5] = organism: Homo sapiens; test: Mixed type of inhibition of alpha glucosidase (unknown origin) using pNPG as substrate by Lineweaver-Burk plot analysis
Outline: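 Reaction velocity was measured across a range of substrate concentrations at several inhibitor concentrations. The data were plotted as 1/V versus 1/[S] and fitted linearly (Lineweaver–Burk). The quadrant where the lines intersect assigned the inhibition type, and the enzyme Km was derived from the same plot.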

IC50 [1]	IC50 (Alpha amylase)	Ki [3]	alphaKi (Homo sapiens [4])	Km (Homo sapiens [5])	SMILES	CC50 at 24 h [2]
> 200 µM	> 200 µM				Cc1ccc(S(=O)(=O)Oc2ccc(/C=N/NC(=O)c3ccc(O)cc3)cc2)cc1	
8.06 µM					C[C@H]1O[C@H](O[C@H]2[C@H](O)[C@@H](O)[C@@H](O[C@H]3[C@H](O)[C@@H](O)C(O)O[C@@H]3CO)O[C@@H]2CO)[C@H](O)[C@@H](O)[C@@H]1N[C@H]1C=C(CO)[C@@H](O)[C@H](O)[C@H]1O (some centres not stated) [ACARBOSE]	
168 µM	> 200 µM				Cc1ccc(S(=O)(=O)Oc2ccc(/C=N/NC(=O)c3nc4ccccc4[nH]3)cc2)cc1	

Continued, compound first:

SMILES	IC50 [1]	IC50 (Alpha amylase)	Ki [3]	alphaKi (Homo sapiens [4])	Km (Homo sapiens [5])	CC50 at 24 h [2]
Cc1ccc(S(=O)(=O)Oc2ccc(/C=N/NC(=O)Cc3ccccn3)cc2)cc1	> 200 µM	> 200 µM				
O=C(N/N=C/c1coc2ccccc2c1=O)c1nc2ccccc2[nH]1	32.5 µM	> 200 µM				> 200 µM
Cc1ccc2occ(/C=N/NC(=O)c3cc4ccccc4[nH]3)c(=O)c2c1	2.52 µM	> 200 µM	1.98 µM	2.75 µM	930 µM	> 200 µM
O=C(N/N=C/c1coc2ccccc2c1=O)c1cc2ccccc2[nH]1	6.49 µM	128.1 µM				> 200 µM
O=C(N/N=C/c1coc2ccc(O)cc2c1=O)c1cc2ccccc2[nH]1	22.6 µM	151.46 µM				> 200 µM
